Measured values published in ChEMBL document CHEMBL1154569, “Scalarane and homoscalarane compounds from the nudibranchs Glossodoris sedna and Glossodoris dalli: chemical and biological properties” (J Nat Prod, 2000).
Activity calls are given as the source filed them. The calls are words filed in the database; no cut-off is given here.

What was measured:
[1] = Inhibition of cytosolic PLA2
Summary of the method: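 Measured in RBL-2H3 cells stimulated with ionomycin.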

Gambusia affinis = test: Ichthyotoxicity against Gambusia affinis at 0.1 ppm

Structure (SMILES) | Activity [1] | Activity (Gambusia affinis) | IC50 [1] [µM]
CC(=O)O[C@H]1C[C@@H]2[C@@]3(C)CCCC(C)(C)[C@@H]3CC[C@@]2(C)[C@@H]2CC=C3CO[C@@H](O)[C@@H]3[C@@]12C | inactive | inactive | –
CC(=O)OC[C@]12CCCC(C)(C)[C@@H]1CC[C@]1(C)[C@@H]2C[C@@H](O)[C@]2(C)[C@@H]3C(=CC[C@@H]12)[C@H](C)O[C@H]3O | inactive | inactive | –
CC(=O)O[C@@H]1C[C@@H]2[C@@]3(C)CCCC(C)(C)[C@@H]3CC[C@@]2(C)[C@@H]2CC=C3CO[C@@H](O)[C@@H]3[C@@]12C | inactive | inactive | –
CC(=O)OC[C@]12CCCC(C)(C)[C@@H]1CC[C@]1(C)[C@@H]2C[C@@H](O)[C@]2(C)[C@@H](C=O)C(C(C)=O)=CC[C@@H]12 | – | – | 18
CC(=O)O[C@H]1C[C@@H]2[C@@]3(C)CCCC(C)(C)[C@@H]3CC[C@@]2(C)[C@@H]2CC=C(C=O)[C@H](C=O)[C@@]12C [SCALARADIAL] | – | Active | 0.6
C[C@@H]1O[C@@H](O)[C@H]2C1=CC[C@H]1[C@]3(C)CC[C@H]4C(C)(C)CCC[C@]4(C)[C@H]3C[C@@H](O)[C@]21C | inactive | inactive | –
